For data set [1] the following is noted: pH 7.4.
The conditions of data set [2]: property table of leuprolide acetate; no matrix and reference not given; cited from earlier work.
The test system of data set [3] is PC3 spheroids. Kind of data set: Anti-tumor response in 3D spheroid culture model. Type of data set: cell-based, human. The conditions noted are these: PC3 3D spheroids, 50 μM, 7 days, n = 3. Summed up: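 PC3 cells were suspended at 2000 cells/mL in 10% FBS-RPMI 1640 with 1% (v/v) Matrigel, plated in ultra-low-attachment wells, centrifuged at 1500 rpm for 10 min and grown at 37 °C, 5% CO2. After 4 days of spheroid formation, test compound was added once at final 50 μM in 2.5% FBS-RPMI. Spheroid area was imaged over 7 days and expressed as fold of day-0 area. n = 3.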

The test system of data set [4] is PC3 cells. Briefly: Cell proliferation assay in 2D monolayer culture. Type of data set: cell-based, human. Summed up:
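PC3 cells were grown in RPMI 1640 with 10% FBS and antibiotics, seeded at 1×10^4 cells/well, attached for 24 h, then dosed in 2.5% FBS-RPMI 1640. Single doses of 50, 100 and 200 μM were read at 72 h; daily 50 μM dosing ran for 4 days. Readout was WST-1 for 1 h with absorbance at 450 nm, versus untreated cells, plus live/dead imaging. n = 3, one-way ANOVA.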

The conditions of data set [5]: property table of leuprolide acetate; no reference given; cited from earlier work.

Consider “Leuprolide–palmitic acid nanoparticle [LPN]”, for which the “Change of particle size, short-time stability in PBS” value (from here on “Change of particle size”) in data set [1] is “no significant difference”. As to `CCNC(=O)[C@@H]1CCCN1C(=O)[C@H](CCCNC(=N)N)NC(=O)[C@H](CC(C)C)NC(=O)[C@@H](CC(C)C)NC(=O)[C@H](Cc1ccc(O)cc1)NC(=O)[C@H](CO)NC(=O)[C@H](Cc1c[nH]c2ccccc12)NC(=O)[C@H](Cc1c[nH]cn1)NC(=O)[C@@H]1CCC(=O)N1` [LEU, Leuprolide], in data set [2], the Half-life was 3 h. For the same compound, the “Spheroid growth (spheroid area/volume), one-time treatment” value in data set [3] is given as “expansion of spheroid volume”. Moreover, the “Anti-proliferative effect (% of control)” value in data set [4] (PC3, treatment repeated daily at 50 µM for 4 days, WST-1, n = 3) is reported as 8.9%. Moreover, the Physiological charge result in data set [5] is recorded as “+1”. On to “Leuprolide–lauric acid nanoparticle [LLN]”, for which the “Change of particle size” value in data set [1] was “slight increase in the particle size”.

Consider `CCCCCCCCCCCCCCCCCC(=O)O` [SA, stearic acid], for which, in data set [4] (PC3, one-time treatment, 50, 100, 200 μM, 72 h incubation, WST-1), the “Cell survival / cell growth after one-time treatment” value was “significantly inhibited cell growth”.

For “Leuprolide–stearic acid nanoparticle [LSN]”, in data set [1], the “Change of particle size” value was “no significant difference”.
